S100A4 inh HTS: blocks human S100A4 binding to myosin IIA peptide. hit rate 0.14% among 360,000. inhibition, % at 10.7 µM. S100A4/TAMRA-MyoIIA peptide fluorescence polarization;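 active = mean inhibition of at least 70% across replicates, with every replicate also reaching that level; inconclusive = mean inhibition reaches 70% but some replicates fall short; inactive = mean inhibition below 70%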
Target sequence (P26447 whole entry, looked up): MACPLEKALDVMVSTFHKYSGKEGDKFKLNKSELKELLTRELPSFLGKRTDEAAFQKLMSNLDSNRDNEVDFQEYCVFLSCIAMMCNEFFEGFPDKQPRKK
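Assay system: human S100A4 monomer with TAMRA-labelled myosin IIA peptide / Buffer or medium: Calcium-containing HEPES buffer, pH 7.2 / Reagent: TAMRA-labelled myosin IIA heavy-chain peptide probe, 5 nM / Compound: one dose per compound / Timing: polarization read 5 min after assay mix addition, stable 5–60 min / Benchmarks: neutral control DMSO, positive control TFP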
CASP6 VEID inh: inhibitors of human caspase-6; P55212; purified caspase-6, Z-VEID-R110 cleavage fluorescence; inhibition, % at 12.5 µM; hit rate 0.53% among 350,000;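 active = mean inhibition across replicates at least about 35%, with every replicate also reaching that limit, limit read from the data; inconclusive = only one of the two criteria met; inactive = neither criterion met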
Target sequence (P55212 24-179 limits assumed): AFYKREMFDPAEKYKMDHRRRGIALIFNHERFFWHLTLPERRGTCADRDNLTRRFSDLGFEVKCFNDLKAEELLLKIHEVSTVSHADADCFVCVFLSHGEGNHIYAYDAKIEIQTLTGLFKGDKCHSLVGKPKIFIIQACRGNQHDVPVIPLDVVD
Target sequence (P55212 194-293 limits assumed): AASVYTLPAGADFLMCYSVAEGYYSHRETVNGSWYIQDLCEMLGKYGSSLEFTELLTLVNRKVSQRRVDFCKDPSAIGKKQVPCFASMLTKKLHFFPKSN
RAD54 branch: RAD54 (human) branch migration inhibition; inhibition, % at 10.4 µM; RAD54 Holliday junction branch migration, FAM/BHQ fluorescence; hit rate 0.14% among 360,000; Q92698;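 active = mean normalized replicate activity at least 40 and at least half of replicates scoring 40 or more; inconclusive = only one of the two criteria met; inactive = mean below 40 and under half of replicates reaching 40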;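 note: inhibitors cause a drop in the FAM fluorescence signal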
RAD52 inh: inhibitors of human RAD52 DNA annealing; hit rate 0.46% among 360,000; AID 651710; inhibition, % at 18.7 µM; recombinant RAD52 DNA annealing, FRET fluorescence;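 active = every replicate showing at least 50% inhibition; inconclusive = mean inhibition at least 50% but not in every replicate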
XiGFP reactiv: reactivates the inactive X chromosome in mouse fibroblasts; XiGFP mouse fibroblasts, % GFP-positive cells imaging, 3 d; cells co-treated with 5-aza-dC sensitizer; scaled so ellipticine positive control = 100%; activation, % at 7.58 µM; hit rate 0.055% among 360,000;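 active = mean normalized replicate activation at least 10% and every replicate at or above 10%; inconclusive = only one of the two criteria met; inactive = mean below 10% and not all replicates reach 10%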
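System: XiGFP fibroblasts, SV40-immortalized. Medium: DMEM plus 5-aza-dC sensitizer. Doses: single point. Timing: 3 d treatment, 15 min room-temperature fixation. Control set: ellipticine 6 µM.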
MLL AF4-AF9 inh: inhibitors of human MLL-AF4/AF9 interaction | P42568 | AlphaScreen, biotin-AF4 peptide binding to FLAG-AF9 | inhibition, % at 10 µM | hit rate 0.47% among 350,000;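 active = every replicate reaching a set inhibition limit, whatever the replicate mean, cut at about 25% in these data; inconclusive = mean inhibition reaches that limit but some replicates miss it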
Each line names hits and unclear results; the compound was inactive in the other large screens; ! = not confirmed by another sample. An excerpt weighted towards active compounds, which were near 1.3% of everything screened.

C=CCC(NCc1ccccc1)c1ccc(Cl)cc1 (stereo not given)	CASP6 VEID inh 54
CCN(CC)CCOC(=O)c1ccc([N+](=O)[O-])cc1	none (no result: RAD54 branch)
Cn1c(COc2ccccc2O)[n+](C)c2ccccc21	none
C[C@H](NC(=O)C[C@@H]1C=C[C@H](NC(=O)C2CCOCC2)[C@H](CO)O1)c1ccccc1	none
CN(C)c1ccc(NC(=O)Cn2cc3c(n2)CCCC3)cc1	MLL AF4-AF9 inh 30.7
Cc1nc(SCC(=O)O)c(C#N)c2c1CCCC2	CASP6 VEID inh 39
N#Cc1cccc(-c2ccc(C3[C@H]4CNC[C@@H]3N4Cc3cccc(F)c3)cc2)c1 (stereo not given in full)	none (no result: RAD54 branch)
Cc1cc2ccccc2cc1C(=O)c1ccccc1	none
O=C(Nc1nnc(Cc2c[nH]c3ccccc23)s1)c1ccc(Cl)cc1Cl	CASP6 VEID inh 58 (no result: RAD54 branch)
O=C(O)c1cccc(-n2cccc2/C=C2\SC(=O)N(Cc3ccccc3F)C2=O)c1	CASP6 VEID inh 86 (no result: RAD54 branch)
C[C@@H]1CN([C@@H](C)CO)C(=O)Cc2cc(N(C)C)ccc2O[C@@H]1CN(C)Cc1ccc(Cl)c(Cl)c1	MLL AF4-AF9 inh 43.3 (no result: XiGFP reactiv)
COc1ccccc1-c1ccc([C@H]2[C@@H](CO)N[C@@H]2CNC(=O)C2CCCC2)cc1	none (no result: RAD54 branch)
C[C@H]1CN([C@@H](C)CO)C(=O)c2cc(C#CCN(C)C)cnc2O[C@H]1CN(C)C(=O)c1ccc2c(c1)OCO2	CASP6 VEID inh 57.4
C[C@@H]1CCCCO[C@H](CN(C)C(=O)CCCN(C)C)[C@H](C)CN([C@H](C)CO)C(=O)c2cc(NS(C)(=O)=O)ccc2O1	none (no result: S100A4 inh HTS, CASP6 VEID inh, RAD54 branch, RAD52 inh, MLL AF4-AF9 inh)
O=C(C1CCOCC1)N1CC(=O)N2[C@H](CO)[C@H](c3ccc(-c4ccccc4F)cc3)[C@H]2C1	none (no result: RAD54 branch)
O=C(N[C@H](Cc1ccccc1)C(=O)N1CCN(C(=O)N2CCCCC2)CC1)[C@H]1O[C@@H](n2ccc(=O)[nH]c2=O)[C@H](O)[C@@H]1O	none (no result: RAD54 branch, MLL AF4-AF9 inh)
Cc1ccc(C(=O)O)cc1-c1ccc(/C=C2\SC(=O)N(CC(=O)Nc3ccccc3)C2=O)o1	CASP6 VEID inh 35
COCCN(C(=O)COC(=O)Cc1coc2cc(C)ccc12)c1c(N)n(Cc2ccccc2)c(=O)[nH]c1=O	CASP6 VEID inh 52
O=C(N[C@H](Cc1ccccc1)C(=O)N1CCN(C(=O)N2CCOCC2)CC1)[C@H]1O[C@@H](n2ccc(=O)[nH]c2=O)[C@H](O)[C@@H]1O	CASP6 VEID inh 51 (no result: RAD54 branch, MLL AF4-AF9 inh)
O=C([C@@H]1N[C@@H]2c3ccc(-c4ccccc4)c(=O)n3C[C@@H]2[C@H]1CO)N1CCOCC1	none
CCCCCOc1ccc(/C(C)=N/NC2=NCCN2)cc1	none
COc1ccc(NC(=O)N(C)C[C@H]2OCCCC[C@@H](C)Oc3ccc(N(C)C)cc3C(=O)N([C@@H](C)CO)C[C@@H]2C)cc1	CASP6 VEID inh 52
O=C(C[C@@H]1CC[C@H]2[C@@H](COC[C@@H](O)CN2Cc2nccs2)O1)NCc1ccccc1F	none
CCc1nc(SCC(=O)O)c(C#N)c2c1CCCC2	none (no result: RAD54 branch)
C=C(C)COc1ccc(-c2nc(N)ncc2-c2ccc(OC)cc2)c(O)c1	MLL AF4-AF9 inh 27.7 (no result: CASP6 VEID inh, RAD52 inh, XiGFP reactiv)
C[C@@H]1CN([C@H](C)CO)S(=O)(=O)c2ccc(C#CC3CC3)cc2O[C@H]1CN(C)Cc1cncnc1	none (no result: S100A4 inh HTS, CASP6 VEID inh, RAD54 branch, RAD52 inh, MLL AF4-AF9 inh)
Cc1cccc(-c2ccc3[nH]c4c(c3c2)CCN2C[C@@H]([C@H](C)O)[C@@H](N(C)C(=O)NC3CCCCC3)C[C@@H]42)c1	none
O=C(N/N=C/c1cccc(O)c1)c1ccccc1O	CASP6 VEID inh 48.7 (no result: RAD54 branch)
CCc1nnc(NC(=O)CSc2sc3c(O)cc(=O)[nH]c3c2C#N)s1	CASP6 VEID inh 64.5
C[C@@H]1CCCCO[C@H](CN(C)C(=O)CCC(F)(F)F)[C@H](C)CN([C@@H](C)CO)C(=O)c2cc(NC(=O)c3ccncc3)ccc2O1	none (no result: S100A4 inh HTS, CASP6 VEID inh, RAD54 branch, RAD52 inh, MLL AF4-AF9 inh)
CCOc1cc(/C=C(/NC(C)=O)C(=O)O)cc(Cl)c1OCc1cccc(Br)c1	CASP6 VEID inh 39
O=S(=O)(Nc1cc2nc3ccccc3nc2n1Cc1ccccc1)c1ccc(Cl)cc1	XiGFP reactiv 78 (no result: RAD54 branch)
CC(C)CC#Cc1cnc2c(c1)C(=O)N([C@H](C)CO)C[C@@H](C)[C@H](CN(C)S(C)(=O)=O)O2	S100A4 inh HTS 95
O=C(CCl)N1c2ccccc2Sc2ccc3ccccc3c21	none (no result: S100A4 inh HTS, CASP6 VEID inh, RAD52 inh, XiGFP reactiv, MLL AF4-AF9 inh)
COC(=O)CC1OCC=C2CN3CCC45C6=CC(=O)C(=O)C([N+](=O)[O-])=C6NC4C1C2CC35 (stereo not given)	CASP6 VEID inh 69
Cc1noc(C)c1NC(=O)Nc1cccc2c1O[C@@H](CN(C)S(=O)(=O)c1ccccc1)[C@H](C)CN([C@@H](C)CO)C2=O	none (no result: S100A4 inh HTS, CASP6 VEID inh, RAD54 branch, RAD52 inh, MLL AF4-AF9 inh)
O=C1O[C@@H](c2ccccc2)[C@@H](c2ccccc2)N2[C@@H](c3ccccc3OCCO)[C@]3(C(=O)Nc4ccc(C#CC5=CCCCC5)cc43)[C@@H](C(=O)N3CCN(c4ncccn4)CC3)[C@H]12	none (no result: XiGFP reactiv)
CCC(=O)Nc1ccc2c(c1)C(=O)N(C)C[C@@H](OC)[C@H](C)CN(Cc1cncnc1)[C@@H](C)CO2	none (no result: S100A4 inh HTS, CASP6 VEID inh, RAD54 branch, RAD52 inh, MLL AF4-AF9 inh)
O=C(CSc1nnc(Nc2ccccc2F)s1)NC1CCS(=O)(=O)C1 (stereo not given)	none
CC(=O)Nc1cccc(-c2ccnc3c2CC(C(=O)NCc2ccncc2)O3)c1 (stereo not given)	none
CCN(C(=O)COC(=O)c1oc2ccccc2c1C)c1c(N)n(Cc2ccccc2)c(=O)[nH]c1=O	CASP6 VEID inh 54
CC[C@H](C)[C@H](NC(N)=O)C(=O)NNC(=O)c1ccc(COc2cccc3cccnc23)cc1	MLL AF4-AF9 inh 35
C[C@@H]1CN([C@@H](C)CO)C(=O)c2cc(C#CCN(C)C)cnc2O[C@H]1CN(C)Cc1ccc(-c2ccccc2)cc1	MLL AF4-AF9 inh 34!
CCN(CCNC(=O)c1ccc(C#N)cc1)c1cccc(C)c1	none (no result: S100A4 inh HTS, CASP6 VEID inh, RAD52 inh, XiGFP reactiv, MLL AF4-AF9 inh)
O=C1N(CCS(=O)(=O)c2ccccc2)Cc2ccccc2C[C@@]12COC(c1ccc(OCCCO)cc1)=N2	none (no result: XiGFP reactiv)

High-throughput results deposited in PubChem by Broad Institute.
